An excerpt weighted towards active compounds, which were near 2.9% of everything screened.
SIRT5 inh: SIRT5 desuccinylase inhibitors, primary screen, biochemical, fluorescence imaging, single point, set 5; Purified SirT5, succinyl-peptide AMC, trypsin-coupled fluorescence; inhibition, % at 15 µM; 330,000 tested, 1.1% active; AID 652115, 2013; in the data active = inhibition above about 15%; inconclusive = no clear call, values can overlap the other calls
Target sequence (Q9NXA8 whole entry, looked up): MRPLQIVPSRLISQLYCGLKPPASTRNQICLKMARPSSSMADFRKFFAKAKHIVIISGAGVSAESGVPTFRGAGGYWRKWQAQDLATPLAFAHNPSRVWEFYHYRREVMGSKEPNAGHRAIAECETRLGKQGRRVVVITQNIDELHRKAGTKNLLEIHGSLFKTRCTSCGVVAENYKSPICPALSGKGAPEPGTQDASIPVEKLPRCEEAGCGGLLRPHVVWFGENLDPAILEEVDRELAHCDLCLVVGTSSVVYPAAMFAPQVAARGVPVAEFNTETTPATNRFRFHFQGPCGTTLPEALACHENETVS
Statin myotox sup: suppressors of statin myotoxicity in C2C12 myotubes, primary screen, cell-based, single point, plate reader; AID 602340, 2012; rescue of ATP level, % at 7.49 µM; 330,000 tested, 0.78% active; C2C12 myotubes + simvastatin, ATP luminescence, 48 h; scaled: DMSO 0, geranylgeraniol control 100;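 active = mean ATP rescue above about 67%, or every replicate alone reaching that limit, limit read from the data, passing the limit was not always enough; inconclusive = no clear call, values can overlap the other calls; inactive = mean under the limit and some replicate under it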;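 also: myotubes were challenged with 10 µM simvastatin during compound exposure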
S100A4 inh HTS: inhibitors of S100A4-myosin IIA peptide binding, primary screen, biochemical, fluorescence polarization, TAMRA-MyoIIA peptide. Protein S100-A4 (Homo sapiens), P26447. inhibition, % at 10.7 µM. 360,000 tested, 0.14% active. AID 652163, 2013;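 active = mean inhibition of at least 70% across replicates, with every replicate also reaching that level; inconclusive = mean inhibition reaches 70% but some replicates fall short; inactive = mean inhibition below 70%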
Target sequence (P26447 whole entry, looked up): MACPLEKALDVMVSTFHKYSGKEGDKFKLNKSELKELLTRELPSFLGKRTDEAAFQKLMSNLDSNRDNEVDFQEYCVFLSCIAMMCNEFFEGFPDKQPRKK
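Material: S100A4 monomer (human). Medium: Calcium-containing HEPES buffer, pH 7.2. Probe or stimulus: labelled myosin peptide probe, 5 nM. Compound dosing: one concentration per compound. Timing: polarization read 5 min after assay mix addition, stable 5–60 min. Benchmarks: DMSO as neutral control, TFP as positive control.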
PGC1a acetyl inh: inhibitors of PGC1a acetylation signal, primary screen, cell-based, U2OS, AlphaScreen, inhibitor mode; inhibition, % at 15.6 µM; AID 651687, 2012; 350,000 tested, 0.17% active; AlphaScreen anti-acetyl-lysine; with virally co-expressed GCN5 acetyltransferase;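 active = every replicate shows inhibition of at least 40%; inconclusive = mean inhibition at least 40% but some replicate below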;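 also: 0% = neutral control wells and 100% = positive control wells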
DENV2 CPE: inhibitors of DENV2 cytopathic effect, primary screen, cell-based, plate reader, single concentration; DENV2-infected cells, cytopathic effect rescue; CPE inhibition, % at 9.99 µM; 350,000 tested, 1.7% active; in the data active = CPE inhibition above about 20%, passing the limit was not always enough; inconclusive = no clear call, values can overlap the other calls; tested in BHK-21 cells;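 also: 0% = median of neutral control wells and 100% = median of positive control wells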
* = called active by the depositor; ? = inconclusive; · = no result shown; ! = a repeat was not active.

SMILES	SIRT5 inh	Statin myotox sup	S100A4 inh HTS	PGC1a acetyl inh	DENV2 CPE
Cc1ccc(S(=O)(=O)Nc2ccc3c(c2)C(=O)N([C@@H](C)CO)C[C@@H](C)[C@H](CN(C)Cc2ccc(C(F)(F)F)cc2)OCCCC[C@H](C)O3)cc1	11	·	29	27	-25
COc1cc(-c2nc3ccc4ccccc4c3c3c2CCC3)ccc1O	-3	·	4	·	20
CC(C)(C)C(=O)Nc1sc2c(c1C(=O)Nc1ccccn1)CCCC2	18*	3	7	0	-3
C[C@H](NC(=O)C[C@H]1C=C[C@H](NC(=O)CN2CCOCC2)[C@@H](CO)O1)c1ccccc1	2	5	8	·	?
Cc1c(NCc2cccnc2)cccc1C(=O)O	-1	-5	2	3	3
CSc1nc(N)nc2c1ncn2CC(=O)NCc1ccccc1	-7	0	6	7	8
C[C@@H]1CN([C@@H](C)CO)S(=O)(=O)c2ccc(/C=C/c3ccccc3)cc2O[C@@H]1CN(C)C(=O)Nc1ccc(F)cc1	17*	15	-11	7	5
COc1cccc(NC(=O)C[C@@H]2CC[C@H]3[C@H](COc4ccc(NC(=O)C5CCCCC5)cc4C(=O)N3C)O2)c1	5	-49	-8	-8	-3
FC(F)(F)c1ccc(Oc2ccc3ccccc3c2Br)nc1	24*	·	2	·	-7
COc1cc(CCCN2C(=S)NC[C@H]2Cc2ccc(O)cc2)cc(OC)c1OC	32*	1	2	-5	-9
Oc1ccc(-c2csc(Nc3ncccn3)n2)c(O)c1	0	8	0	10	5
CCC(=O)N1[C@@H]2c3ccc(/C=C/c4ccccc4)c(=O)n3C[C@H]1[C@H](CO)[C@H]2C(=O)N1CCOCC1	-157	1	0	·	17
O=C(NCC(c1ccco1)N1CCN(c2ccccc2)CC1)C1CCCCC1 (centres undefined)	-2	0	4	·	72*
NCc1csc(NC(=O)Nc2cccc(Cl)c2)n1	·	0	-7	5	25*
CCC(SC1=NCCS1)C(=O)Nc1ccc(S(N)(=O)=O)cc1 (centres undefined)	0	·	18	2	26*
CC(OC(=O)Cn1[nH]c(=O)c2ccccc2c1=O)C(=O)Nc1ccc(F)cc1Cl (centres undefined)	7	4	-1	8	-4
COc1ccc(C#Cc2ccc([C@H]3[C@H](CO)N4CCCCN(C(=O)Nc5ccc(F)cc5)C[C@@H]34)cc2)cc1	-4	·	-9	-28	-6
Cc1ccc(S(=O)(=O)Nc2ccc3c(c2)C(=O)N([C@H](C)CO)C[C@@H](C)[C@H](CN(C)Cc2ccncc2)OCCCC[C@H](C)O3)cc1	·	·	-1	3	-2
C[C@H](CO)N1C[C@H](C)[C@H](CN(C)Cc2ccccc2)Oc2c(NC(=O)CCCCCC(=O)Nc3ccccc3N)cccc2C1=O	2	·	108*	-7	2
Cc1nc2ccccc2c(=O)n1NC(=O)C1CCCCC1	·	9	·	-12	·
CN(C)S(=O)(=O)N1CCC(Oc2ccc(C(=O)N3CCCCCCC3)cc2)CC1	0	-5	2	0	45*
O=C(CSCc1ccc([N+](=O)[O-])cc1)Nc1ccc(S(=O)(=O)N2CCCCCC2)cc1	1	-28	8	-1	80*
CCC(=O)N1[C@@H](CO)[C@@H](c2ccccc2)C12CN(C(=O)Nc1ccccc1F)C2	4	·	-9	-7	-5
Cc1ccc(CNC(=O)COC(=O)CCC(=O)c2cccs2)cc1	19*	·	-4	-8	1
CCCNC(=O)N1[C@H](CO)[C@H](c2ccccc2)[C@@H]1CNC(=O)c1ccc(F)cc1	·	2	·	13	104*
SMILES	SIRT5 inh	Statin myotox sup	S100A4 inh HTS	PGC1a acetyl inh	DENV2 CPE
CO[C@@H]1CN(C)C(=O)c2cc(NC(=O)NC(C)C)ccc2OC[C@H](C)N(Cc2ccccn2)C[C@@H]1C	-1	-2	6	-7	73*
Cc1ccc(S(=O)(=O)N2CCN(C(=O)COC(=O)Cc3ccc(Cl)cc3)CC2)c(C)c1	3	-10	11	5	25*
C[C@@H]1CCCCO[C@H](CN(C)S(=O)(=O)c2ccc(F)cc2)[C@@H](C)CN([C@@H](C)CO)C(=O)c2cc(NS(=O)(=O)c3ccc(Cl)cc3)ccc2O1	17*	·	1	3	13
Oc1ccccc1/C=N/c1c(-c2ccco2)nc2ccccn12	·	102*	·	6	·
CSCC(O)Cn1[nH]c(=O)c2cc(Cl)c(Cl)cc2c1=O (centres undefined)	-1	17	0	84*	-1
Cc1cn([C@H]2C=C[C@@H](CO)O2)c(=O)[nH]c1=O	-2	4	1	-1	29*!
CCn1c2ccccc2c2cc(/C=N/n3cn[nH]c3=S)ccc21	·	-7	·	42*	·
COc1cccc(CN2CCC(C(=O)N3CCN(Cc4ccc5c(c4)OCO5)CC3)CC2)c1	17*	-14	1	·	5
COCC(=O)N1CC2(C1)[C@H](c1ccccc1)[C@@H](CO)N2Cc1ccccc1OC	2	·	-1	5	16
C[C@H]1CN([C@@H](C)CO)C(=O)c2cccc(NC(=O)c3ccc(-c4nccs4)cc3)c2O[C@H]1CN(C)Cc1ccc(C(F)(F)F)cc1	17*	38	-3	-5	0
CC(C)C[C@@H](CNCC(=O)[C@H](CC(C)C)NC(=O)c1[nH]cnc1C(=O)N[C@@H](C)CN)NC(=O)c1nc[nH]c1C(=O)N[C@@H](CC(=O)O)C(=O)O	·	-2	-8	2	87*
CC(C)N1C(=O)CCC1C(=O)N1CCC(Cc2ccccc2)CC1 (centres undefined)	0	132*	4	3	-1
C[C@@H]1CN([C@@H](C)CO)C(=O)c2cc(NC(=O)Cn3cnnn3)ccc2O[C@@H]1CN(C)C(=O)Nc1ccc(F)cc1	4	-5	-17	-2	0
CCOc1ccc(C(=O)Nc2cccc(C(=O)O)c2)cc1Cl	-1	·	8	6	11
C[C@@H]1CN([C@@H](C)CO)C(=O)Cc2cc(NS(=O)(=O)c3cn(C)cn3)ccc2O[C@H]1CN(C)Cc1ccc(C(=O)Nc2ccccc2N)cc1	7	·	-7	5	107*
CCCCN1C(Nc2ccccc2)=NC[C@@H]1Cc1ccccc1	·	-8	-2	4	22*
COc1ccc(CN2C[C@H](O)COC[C@@H]3O[C@H](CC(=O)N(C)C)CC[C@H]32)cc1	2	11	-1	4	-7
CCS(=O)(=O)N[C@@H]1C=C[C@@H](CC(=O)NCC2CCCCC2)O[C@@H]1CO	0	0	-3	-13	0
CCc1nc(N2[C@H](C#N)[C@@H](c3ccccc3-c3ccc(F)cc3)[C@H]2CO)sc1C	0	·	19	·	-3
C[C@@H]1CN([C@H](C)CO)C(=O)c2cc(C#CC3(O)CCCC3)cnc2O[C@@H]1CN(C)Cc1cncnc1	4	·	1	6	-10
CCCC(=O)N1CC2(CCN(CC3CCCC3)CC2)c2c([nH]c3cc(OC)ccc23)[C@H]1CO	·	·	·	-5	-1

From PubChem
